We go through seven compounds from ChEMBL document CHEMBL2163238, “Design, synthesis, and biological evaluation of N-alkylated deoxynojirimycin (DNJ) derivatives for the treatment of dengue virus infection” (J Med Chem, 2012).

Structures are written as SMILES.

Data set [1] can be described thus: Cytotoxicity against BHK cells assessed as cell viability by MTT assay. It counts as cell-based, Mesocricetus auratus. Particulars: hamster.
Data set [2] in a line: Selectivity index, ratio of CC50 for MDBK cells to EC50 for BVDV NADL infected in MDBK cells. The essentials: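 MDBK cells infected with BVDV NADL at MOI 1, 1 h at 37 °C, washed, then compounds at 0.1–100 μM. Media harvested at 22 h, plaque-titrated on MDBK under 1% methylcellulose for 3 days, neutral red or direct count. EC50 from yield curves; MTT CC50 in uninfected MDBK; SI = CC50/EC50.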

The next data set has as its system dengue virus type 2. Briefly: Antiviral activity against 0.01 MOI DENV-2 NGC infected in BHK cells assessed as reduction in viral titer after 48 hrs. It counts as functional, organism-based. The essentials: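 BHK cells infected with DENV-2 New Guinea C at MOI 0.01 for 1 h. Inoculum removed, then compounds at 0.1–100 μM for 48 h at 37 °C. Supernatants titrated on Vero monolayers as 10-fold dilutions under 0.5% methylcellulose for 3–5 days. Foci detected by 4G2 immunostaining or crystal violet plaques. EC50 from dose–response curves, mean of 3 independent experiments.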

Data set [3] is described as follows: Cytotoxicity against MDBK cells assessed as cell viability by MTT assay. It counts as cell-based, Bos taurus. The settings on record: cattle.
Data set [4] in a line: Selectivity index, ratio of CC50 for BHK cells to EC50 for DENV-2 NGC infected in BHK cells. In outline:
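BHK cells infected with DENV-2 New Guinea C at MOI 0.01 for 1 h, then compounds at 0.1–100 μM for 48 h at 37 °C. Supernatant titrated on Vero cells under 0.5% methylcellulose, 3–5 days; foci by 4G2 immunostaining or crystal violet plaques. EC50 from yield curves; MTT CC50 in uninfected BHK; SI = CC50/EC50.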

Data set [5] can be described thus: Antiviral activity against 1 MOI BVDV NADL infected in MDBK cells assessed as reduction in viral titer after 22 hrs. It counts as functional, cell-based, Bovine viral diarrhea virus 1-NADL. The settings on record: Bovine viral diarrhea virus isolates and strains, MDBK, 22 h. In outline: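 MDBK cells (2×10^5) infected 24 h after seeding with BVDV NADL at MOI 1, with 1 h adsorption at 37 °C. Washed, then compounds at 0.1–100 μM. Media harvested 22 h post-infection and plaque-titrated on MDBK under 1% methylcellulose for 3 days. Plaques counted directly or after neutral red staining. EC50 from dose–response curves, mean of 3 independent experiments.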

Turning to `Cc1ccccc1OCCCCCCN1C[C@H](O)[C@@H](O)[C@H](O)[C@H]1CO`, the figures for the CC50 in data set [1] and in data set [3] were 450000 nM and over 500000 nM, respectively. In addition, the “Ratio CC50/EC50” value is over 1250 in data set [2] and 900 in data set [4]. For the same compound, the EC50 worked out at 500 nM with dengue virus type 2 and 400 nM in data set [5].

Take `OC[C@@H]1[C@@H](O)[C@H](O)[C@@H](O)CN1CCCCCCOc1ccc(F)cc1`: the CC50 in data set [1] and in data set [3] was over 500000 nM each time. Moreover, the “Ratio CC50/EC50” value is on record as over 1667 in data set [2] and over 455 in data set [4]. The figures for the EC50 (in the data set with dengue virus type 2; in data set [5]) were 1100 nM and 300 nM, respectively.

For `OC[C@@H]1[C@@H](O)[C@H](O)[C@@H](O)CN1CCCCCCOc1ccc(C(F)(F)F)cc1`, the CC50 was 470000 nM in data set [1] and over 500000 nM in data set [3]. For the same compound, the “Ratio CC50/EC50” value is on record as over 455 in data set [2] and 362 in data set [4]. The EC50 was 1300 nM in the data set with dengue virus type 2 and 1100 nM in data set [5].

On to `OC[C@@H]1[C@@H](O)[C@H](O)[C@@H](O)CN1CCCCCCOc1ccccc1`, for which the CC50 in data set [1] and in data set [3] was over 500000 nM in each case. In addition, the “Ratio CC50/EC50” value in data set [2] is reported as over 556; in data set [4] it was over 294. The EC50 in the data set on dengue virus type 2 worked out at 1700 nM; in data set [5], 900 nM.

On to `OC[C@@H]1[C@@H](O)[C@H](O)[C@@H](O)CN1CCC#CCCOc1cc(F)ccc1F`, for which the CC50 in data set [1] and in data set [3] was over 500000 nM each time. In addition, the “Ratio CC50/EC50” value in data set [2] is over 11; in data set [4], over 25. Besides, the EC50 turned out to be 20000 nM with dengue virus type 2 and 47000 nM in data set [5].

`CCCOc1ccc(CCCN2C[C@H](O)[C@@H](O)[C@H](O)[C@H]2CO)cc1`: the CC50 in data set [1] and in data set [3] was over 500000 nM throughout. In addition, the “Ratio CC50/EC50” value was over 2500 in data set [2] and over 1000 in data set [4]. Moreover, the EC50 was 500 nM in the data set on dengue virus type 2 and 200 nM in data set [5].

Regarding `OC[C@@H]1[C@@H](O)[C@H](O)[C@@H](O)CN1CCCCCCOC1CCCC1`, the CC50 in data set [1] and in data set [3] was over 500000 nM throughout. For the same compound, the entries for the “Ratio CC50/EC50” value in data set [2] and in data set [4] were over 1667 and over 357, respectively. The EC50 was found to be 1400 nM in the data set on dengue virus type 2 and 300 nM in data set [5].
